Most compounds without a hit are left out; they make up all but 1.6% or so of the library.
TLR4-MyD88 BLA – inhibitors of TLR4-MyD88 association in cells, primary screen, cell-based, HeLa CL3-4, BLA complementation, FRET ratio; Toll-like receptor 4 (Homo sapiens) + Myeloid differentiation primary response protein …; HeLa CL3-4 TLR4/MyD88 BLA complementation; inhibition, % at 8.4 µM; actives 0.18% (n = 200,000); AID 861, 2007; in the data active = inhibition above about 25%;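 note: 0% = vehicle and 100% = reference inhibitor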
Dynein transport – inhibitors of GR-EGFP nuclear translocation, primary screen, dynein cargo transport inhibitor project, imaging, high-content, 3617.4 mouse cells; actives 0.47% (n = 220,000); AID 1381, 2008; test concentration mostly 20 µM; stimulated with dexamethasone, 1 µM; hits give low values; z-score, hits read low;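 active = plate z-score of nuclear minus cytoplasmic receptor signal below a set negative limit, without overly bright fluorescence or cell loss, cut at about -3.5 in these data, passing the limit was not always enough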;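 note: z-score of nuclear minus cytoplasmic ring GR-EGFP intensity difference per well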
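Buffer or medium: tetracycline-free induction medium containing charcoal-stripped FBS / Reagent: dexamethasone agonist, 1.0 µM final, for 30 min / Technique: automated 10x imaging of fixed Hoechst-stained cells / Times: induction 48 h, compound 1 h, agonist 30 min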
NOD2-RIPK2 inh – NOD2-RIPK2 binding disruptors in cells, primary screen, fluorescence, CHO cells, BLA complementation. Receptor-interacting serine/threonine-protein kinase 2 (Homo sapiens), O43353. CCF4 ratio. AID 624267, 2012. inhibition, % at 4.98 µM. actives 0.38% (n = 360,000); in the data active = inhibition above about 21%;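 note: 0% = vehicle only and 100% = reference blocker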
Target sequence (O43353 whole entry, looked up): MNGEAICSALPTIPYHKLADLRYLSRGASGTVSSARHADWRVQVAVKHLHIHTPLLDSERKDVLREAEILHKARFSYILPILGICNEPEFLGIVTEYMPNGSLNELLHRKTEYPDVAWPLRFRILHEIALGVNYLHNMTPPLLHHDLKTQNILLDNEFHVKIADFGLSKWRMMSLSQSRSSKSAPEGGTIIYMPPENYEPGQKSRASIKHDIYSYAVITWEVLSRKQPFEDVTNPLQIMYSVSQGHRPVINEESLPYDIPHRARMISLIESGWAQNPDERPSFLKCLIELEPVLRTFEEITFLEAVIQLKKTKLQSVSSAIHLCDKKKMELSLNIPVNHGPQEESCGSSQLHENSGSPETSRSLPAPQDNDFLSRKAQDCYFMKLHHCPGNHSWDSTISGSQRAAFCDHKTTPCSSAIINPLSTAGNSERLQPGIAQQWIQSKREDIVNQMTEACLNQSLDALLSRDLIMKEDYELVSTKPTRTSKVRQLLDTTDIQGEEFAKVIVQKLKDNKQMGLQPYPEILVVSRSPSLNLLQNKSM
TLR9-MyD88 inh – inhibitors of TLR9-MyD88 association in cells, primary screen, cell-based, CHO, BLA complementation, fluorescence; CCF4 FRET ratio; actives 0.21% (n = 340,000); inhibition, % at 4.98 µM; Toll-like receptor 9 (Homo sapiens) + Myeloid differentiation primary response protein …; AID 504734, 2011;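 active = inhibition above the mean over all tested compounds plus 3 SD, cut at about 21% in these data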;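 note: 0% = DMSO only wells and 100% = clavulanate BLA inhibitor control wells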
ABHD5 PLIN5 PPI – ABHD5-PLIN5 interaction inhibitors, primary screen, cell lysate, split luciferase complementation, luminescence; actives 0.78% (n = 360,000); Split G. princeps luciferase complementation, 4 h; Perilipin-5 (Homo sapiens) + 1-acylglycerol-3-phosphate O-acyltransferase ABHD5 (Homo …; inhibition, % at 4 µM; AID 602281, 2012;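 active = inhibition above the mean inhibition across every tested compound plus 3 SD, cut at about 22% in these data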;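 note: 0% = DMSO only wells and the 100% control is not disclosed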
Beta2AR agonist – beta2AR agonists driving receptor internalization, primary screen, cell-based, FAP fluorogen, flow cytometry; AID 504454, 2011; Am2.2-beta2AR cells; actives 0.43% (n = 340,000); response, % (no concentration beside the values); Beta-2 adrenergic receptor (Homo sapiens), P07550;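 active = response above a set limit, near 3 SD of response in nonfluorescent compounds, cut at about 42% in these data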
Beta2AR ag CP1 – beta2AR agonists via receptor internalization, confirmation, cell-based, FAP fluorogen, flow cytometry, single point, cherry pick 1. shares compounds with Beta2AR agonist. Am2.2-beta2AR cells, FAP surface receptor; hits give low values. percent response (surface receptor), % at 10 µM. actives 25% (n = 1,100). AID 540358, 2011;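 active = surface receptor percent response at or below 58%, roughly 3 SD from nonfluorescent compounds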
FAP fluor counter – counter-screen for beta-2AR agonists: fluorescence in Am2.2 cells | 1,100 tested, under 10 active | shares compounds with Beta2AR agonist | FAP fluorogen flow cytometry, fluorescence counterscreen; hits give low values | calls only at 10 µM;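 active = percent response below a set limit in fluorescence channel 1 and below 50% in channel 8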
* = called active by the depositor; i = inactive; · = not tested or not shown.

SMILES	TLR4-MyD88 BLA	Dynein transport	NOD2-RIPK2 inh	TLR9-MyD88 inh	ABHD5 PLIN5 PPI	Beta2AR agonist	Beta2AR ag CP1	FAP fluor counter
c1ccc(-c2nnc(SCc3nc4ccccc4[nH]3)n2Cc2ccco2)cc1	1.5	0.469	8.1	10.2	6.8	-11.9	137.6	i
CCc1ccc(S(=O)(=O)/N=C2\C=C(Nc3ccc(C(=O)O)cc3)C(=O)c3ccccc32)cc1	·	·	5.4	1.4	-5.4	4.2	·	·
Cc1ccc(C)c(NC(=O)C(c2ccccc2)N2CCOCC2)c1 (configuration not stated)	-2.0	1.27	5.9	10.4	-1.8	-6.1	103.7	i
CC(=O)Nc1ccc(S(=O)(=O)N(Cc2ccco2)Cc2cc3ccccc3[nH]c2=O)cc1	·	·	-5.3	-29.2	11.1	106.3*	23.5*	i
C[C@H]1CN([C@@H](C)CO)C(=O)CCCn2nncc2CO[C@@H]1CN(C)Cc1ccccc1	·	·	-2.1	1.6	0.3	·	·	·
Cc1cccc(NC(=O)CSCC(=O)OCc2ccccn2)c1	·	·	-1.2	0.3	10.0	-0.4	·	·
CCN1CCN(C(CCc2ccccc2)C(=O)NC2CCCCC2)CC1 (configuration not stated)	·	·	-16.3	·	-5.3	·	·	·
CCc1ccc(CN(C)C(=O)c2cc(COc3cncc(Cl)c3)on2)cc1	·	·	2.4	-0.7	-3.3	·	106.0	i
CC(=O)Nc1ccc(S(=O)(=O)NCCc2csc(-c3cccnc3)n2)cc1	·	·	-6.3	0.0	-4.4	83.0*	13.4*	i
O=c1ccc(N=Nc2ccccc2)ccc1O	·	0.061	-4.2	11.0	5.5	10.1	·	·
O=C(Nc1nnc([C@H]2C[C@H](O)[C@@H](CO)O2)s1)c1cccc(OC(F)(F)F)c1	·	·	-5.4	·	-1.4	·	·	·
CCN(CC)CC1CN(N=Cc2ccc([N+](=O)[O-])o2)C(=O)O1 (configuration not stated)	·	·	7.4	1.8	-2.3	-3.6	·	·
COc1ccc(NC(=O)C(C2CC2)n2c(=O)c(-c3ccco3)nc3ccccc32)cc1 (configuration not stated)	·	·	-9.0	·	-6.0	·	·	·
CCOC(=O)CSC1=C(C#N)C(c2ccc(C)o2)CC(=O)N1 (configuration not stated)	-4.5	-1.32	9.7	-5.7	3.3	52.1*	73.2	i
O=C(CC1S/C(=N/N=C/c2c[nH]c3ccc(OCc4ccccc4)cc23)NC1=O)Nc1ccccc1 (configuration not stated)	0.8	0.941	-8.4	-2.7	10.0	14.2	·	·
O=c1[nH]c2ccccc2cc1CN(Cc1cccnc1)S(=O)(=O)c1ccc(Cl)cc1	·	·	-2.5	5.9	4.2	-9.0	153.2	i
Cc1c(NS(=O)(=O)c2cccc(C(=O)NCc3ccc(Cl)cc3)c2)c(=O)n(-c2ccccc2)n1C	-0.2	-0.506	0.1	-5.4	1.5	-0.8	·	·
C[C@@H](C(=O)Nc1ccc2c(c1)OCCO2)n1nnc2ccccc2c1=O	·	·	5.6	7.0	0.6	4.5	·	·
O=C1CC(=O)CC(c2ccccc2)C1	-15.0	0.163	-4.3	4.5	-3.3	2.0	·	·
COc1ccc(NC(=O)COc2ccc(S(=O)(=O)N3CCOCC3)cc2C)cc1OC	·	·	5.9	7.9	9.6	5.5	110.8	i
CCCCC(c1nc2ccccc2[nH]1)n1c(=O)c(-c2ccccc2)nc2cc(C)c(C)cc21 (configuration not stated)	·	·	-8.1	·	6.5	·	·	·

High-throughput results: PubChem, several laboratories
